Data from the RNAGym collection of RNA variant scans (doi:10.1101/gad.245936.114).
Fewer inactive variants are shown than the library holds.

B1: tRNA (parent)
chain: CUCUCGGUAGCCAAGUUGGUUUAAGGCGCAAGACUUUAAUUUAUCACUACGAAAUCUUGAGAUCGGGCGUUCGACUCGCCCCCGGGAGAUUUUUUCCUCGAGCAA

Variants of: B1
Test: nonsense suppression (GFP-seq) (ratio to wild type); higher = more function; SUP4oc tRNA, yeast GFP reporter sort-seq
Outline: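 Each variant's nonsense suppression (GFPSEQ) is a cell-share-weighted bin median GFP/RFP relative to the unmutated parent tRNA. Yeast with genome-integrated tRNA variants from a ~3% random-mutation library, a galactose-driven GFP ochre reporter and RFP were grown in raffinose/galactose medium with 80 mg/L adenine, then sorted into GFP/RFP bins for Illumina sequencing. Variants needed ≥100 reads and ≥30 cells.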

| Variant | nonsense suppression |
| --- | --- |
| U20A A24U U63A | ≤ 0.026 |
| G61U G67U | ≤ 0.026 |
| C12A A31G | 0.0261 |
| U17G G66U G69A | ≤ 0.026 |
| C27A G59U | ≤ 0.026 |
| A13U G65A | ≤ 0.026 |
| U21A A24C | 0.753 |
| G7A U16G G26C U71G | ≤ 0.026 |
| U55A G85C | ≤ 0.026 |
| A13C A30G | 0.892 |
| A13C G84A | 0.175 |
| G6C A9U G65U G85C | ≤ 0.026 |
| U2C A14U U57C | ≤ 0.026 |
| C34G G61A | 0.0334 |
| G61A G69A | 0.0276 |
| U63A G85A | 1.09 |
| C1U G66A | 0.254 |
| C5A U8C A9U C80A | ≤ 0.026 |
| U2C C3U C12U G15A | ≤ 0.026 |
| A60G A89U | 0.0291 |
| A24U C80U | 0.192 |
| U2G G10A C11G U20G A33G | ≤ 0.026 |
| U22A A31G | 1.05 |
| U20A U63G | 0.106 |

| Variant | nonsense suppression |
| --- | --- |
| U21G C29U | 0.809 |
| C34U G59U | ≤ 0.026 |
| C3A U4C | 0.191 |
| U4C U58G A74C | ≤ 0.026 |
| A62G C75A | 0.219 |
| A23C G88A | ≤ 0.026 |
| U4C A62U | 0.272 |
| U8C A31C A54U G85A G88A | ≤ 0.026 |
| U16A G28A | 1.11 |
| C11A C12U G59A U71A | ≤ 0.026 |
| A9C A60U | 0.575 |
| G78U C82U | 0.105 |
| C3G C77A C83A | ≤ 0.026 |
| A31U U55G G67C | ≤ 0.026 |
| A9G U16C G18U | ≤ 0.026 |
| C3U U63A | 0.12 |
| A13C U57A G66A | ≤ 0.026 |
| U21A U22G U76A C77A G88A | ≤ 0.026 |
| G67A U76G G78A | ≤ 0.026 |
| U63C G78U | 0.0499 |
| A31G A33G C56A G65U | ≤ 0.026 |
| U63G C82U | 0.0882 |
| U55C G84U | 0.0453 |
| U16C G78U | 0.454 |

| Variant | nonsense suppression |
| --- | --- |
| U20G G73A | 0.677 |
| A23G G67U | ≤ 0.026 |
| A31G A54C | 0.0977 |
| A9C A60C | 0.0924 |
| A9G U63C A74U C75U C79U | ≤ 0.026 |
| U22G A31U U63C U71A | ≤ 0.026 |
| G73A U76A | 0.0803 |
| C1A G67C C72A | ≤ 0.026 |
| C5U C80G | ≤ 0.026 |
| C12A A33G G67U | ≤ 0.026 |
| U17G G28A | 1.12 |
| U4G G18C A24G G61C C81A | 0.057 |
| A9G A13C | 0.183 |
| U8A A54U U76C A87C | ≤ 0.026 |
| U17G C79U | 0.764 |
| U22C U63C | 1.2 |
| U2C A13U C72A | ≤ 0.026 |
| A9U C12U | 0.29 |
| G15A G61C | 0.034 |
| G10A A24C G85U | ≤ 0.026 |
| U8C U21A | ≤ 0.026 |
| C1U G85C A89C | ≤ 0.026 |
| C5U A23G G26C G78A | ≤ 0.026 |
| U63G G84C | 0.0283 |

| Variant | nonsense suppression |
| --- | --- |
| U17G U22G | 1.04 |
| U16C G78A | 0.837 |
| G18C A33G C80G | ≤ 0.026 |
| A9U A54U | 0.222 |
| A9G G10A | 0.0344 |
| A13G U17C A23C C75A G88A | ≤ 0.026 |
| C5U A60C | 0.0867 |
| A14U A54C C68A G73C G84A | 0.202 |
| A30G U55G U63G C64A | ≤ 0.026 |
| G7U U55C C68U A89C | ≤ 0.026 |
| C1U G19U G28C U57C G84A | ≤ 0.026 |
| C3A A33U | ≤ 0.026 |
| A9C U63G | 0.0362 |
| A24U G61A | 0.124 |
| U4A A13U | 0.18 |
| C1U A14U | ≤ 0.026 |
| U4G A87C | 0.0794 |
| A31G U35C | 0.0321 |
| G28C G61C | 0.386 |
| A62U U63C | ≤ 0.026 |
| G10A C29G A54G | ≤ 0.026 |
| A13U G69A | 0.072 |
| U4C C11U | 0.109 |
| U16G G25C U55G | ≤ 0.026 |

| Variant | nonsense suppression |
| --- | --- |
| G78A | 0.775 |
| A30U C64U | ≤ 0.026 |
| C3A U35A | ≤ 0.026 |
| U21C G61A | 0.881 |
| G28C G61A U63C | 0.041 |
| U57A A60C | 0.0859 |
| U4G G59A | 0.0506 |
| C11U U55A G61C G88C | ≤ 0.026 |
| U58C G61A | 0.0586 |
| G18U G25U G67C | ≤ 0.026 |
| G61A G84C | 0.0752 |
| A24C G65U | 0.0266 |
| A24U G78U | 0.0565 |
| U22A G73A | 0.325 |
| A31C A62G G78A | ≤ 0.026 |
| C56G G61C G88U | ≤ 0.026 |
| U8A U57C A74C G78U G85U A87U | ≤ 0.026 |
| G6C U20G | ≤ 0.026 |
| U20C C75U | 0.843 |
| U22A C75A A89C | ≤ 0.026 |
| A9C U35A | ≤ 0.026 |
| A33G C75U | 0.275 |
| G73A A89C | 0.0768 |
| U17A A31G C72G U76A G78U | ≤ 0.026 |

| Variant | nonsense suppression |
| --- | --- |
| U21G G61A C64A C81A | ≤ 0.026 |
| A31U U63A | 0.0391 |
| A24C U58G G86U | ≤ 0.026 |
| A13U G61C | 0.191 |
| C5U U17C | 0.0495 |
| G6A A24G C27A C29G | ≤ 0.026 |
| C3U C75U | 0.539 |
| C11G G59A C64A | ≤ 0.026 |
| G7U U8C | ≤ 0.026 |
| G6A A31C A60C C72A G86A | ≤ 0.026 |
| U17A G26U A89U | ≤ 0.026 |
| C1A A13U | ≤ 0.026 |
| C1A U35G | ≤ 0.026 |
| C64U U71G | ≤ 0.026 |
| C29U A54U | 0.869 |
| A13C G28C | 0.794 |
| U4G C81U | 0.161 |
| C1U U2C A54C G61U U76A | ≤ 0.026 |
| C12U G25U | 0.192 |
| G78A C79G | 0.0629 |
| C3U A13C | 0.184 |
| C5U G7U G25A | ≤ 0.026 |
| A31U G59A C80U | ≤ 0.026 |
| A30U A54C | 0.0467 |

| Variant | nonsense suppression |
| --- | --- |
| G78A C82A | 0.0338 |
| U2A U63C G84U | ≤ 0.026 |
| U17C G61A | 0.235 |
| C1U C3U C12U | ≤ 0.026 |
| U55G A74U | ≤ 0.026 |
| U55A U70C | ≤ 0.026 |
| C64G G85C | ≤ 0.026 |
| A14G G28U G78C | ≤ 0.026 |
| U17C G84A | 0.048 |
| U21C C56U | 0.174 |
| A30G G61A | 0.75 |
| A54C U63C | 0.729 |
| C11U A62G U63A | ≤ 0.026 |
| A30C U70C | ≤ 0.026 |
| A14U G86C | ≤ 0.026 |
| G6U U57A | ≤ 0.026 |
| U20G U21A | 1.18 |
| C3G A14U G18U | ≤ 0.026 |
| G6U C83G | 0.923 |
| C34U C77G C79G A89U | ≤ 0.026 |
| U16A U76C | 1.19 |
| A31C G84U | ≤ 0.026 |
| U2G G6C G18A G67C G86A A87U | ≤ 0.026 |
